TAAR1 antagonist = human TAAR1 antagonism; Q96RJ0; CHO RD-HGA16 TAAR1, Fluo-8 calcium fluorescence, antagonist; inhibition, % at 3 µM; hit rate 1.5% among 360,000; AID 624466;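 active = inhibition above a per-plate cutoff, the mean inhibition of test compounds on that plate plus 3 SD, cut at about 49% in these data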
Target sequence (Q96RJ0 whole entry, looked up): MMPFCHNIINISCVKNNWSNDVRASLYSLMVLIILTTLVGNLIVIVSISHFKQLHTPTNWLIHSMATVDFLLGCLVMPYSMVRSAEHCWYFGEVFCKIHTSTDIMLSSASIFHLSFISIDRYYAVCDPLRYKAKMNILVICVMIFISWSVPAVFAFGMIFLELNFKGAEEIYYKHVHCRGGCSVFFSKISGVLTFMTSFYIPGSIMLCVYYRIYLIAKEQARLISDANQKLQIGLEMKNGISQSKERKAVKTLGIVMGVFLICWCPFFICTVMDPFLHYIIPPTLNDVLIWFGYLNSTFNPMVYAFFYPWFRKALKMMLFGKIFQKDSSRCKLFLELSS
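Assay system: CHO-derived RD-HGA16 cells stably expressing human TAAR1 plus Gα16. Timing: 140 s kinetic read after compound, 140 s after agonist. Technique: kinetic Fluo-8 calcium fluorescence measurement. Measure: % inhibition of agonist calcium response.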
OXTR potentiator = human OXTR potentiation | AID 2445 | P30559 | activation, % at 3 µM | CHO-OTR cells, Fluo-8 calcium fluorescence, potentiator mode; 0% = oxytocin EC15, 100% = EC100 | hit rate 0.061% among 320,000;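 active = activation above that plate's cutoff, the mean activation of tested compounds plus 3 SD, cut at about 6.6% in these data, passing the limit was not always enough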
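assay system = CHO-OTR cells, human receptor | schedule = compound 6 min at room temperature before oxytocin, 100 s read | detection = Fluo-8 intracellular calcium fluorescence, ex 470-495, em 515-575 nm | evaluation = normalized max/min fluorescence ratio, % activation | control set = EC15 oxytocin alone as 0%, 75 nM oxytocin (EC100) as 100%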
V1R ag counter = activates human V1a receptor in oxytocin agonist counter-screen. P37288. CHO-V1R cells, Fluo-8 calcium fluorescence, agonist mode; 0% DMSO, 100% 3 nM vasopressin. activation, % at 3 µM. hit rate 0.25% among 320,000;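 active = activation above the mean activation of all tested compounds plus 3 SD, per screening run, cut at about 20% in these data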;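 also: signal is peak over basal fluorescence ratio across a 100 second FLIPR read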
Target sequence (P37288 whole entry, looked up): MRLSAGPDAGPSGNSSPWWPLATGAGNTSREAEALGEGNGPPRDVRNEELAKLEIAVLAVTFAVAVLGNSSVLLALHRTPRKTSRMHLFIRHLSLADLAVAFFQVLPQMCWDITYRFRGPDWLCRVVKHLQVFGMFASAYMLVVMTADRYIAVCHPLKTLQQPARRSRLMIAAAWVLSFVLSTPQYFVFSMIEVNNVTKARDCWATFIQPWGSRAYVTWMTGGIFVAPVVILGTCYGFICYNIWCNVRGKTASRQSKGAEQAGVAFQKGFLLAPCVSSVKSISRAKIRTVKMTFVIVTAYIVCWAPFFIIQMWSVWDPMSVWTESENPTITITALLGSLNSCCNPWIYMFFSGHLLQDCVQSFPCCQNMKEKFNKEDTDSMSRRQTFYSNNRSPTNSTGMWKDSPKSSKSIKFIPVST
OXTR agonist = agonists of human oxytocin receptor; P30559; CHO-OTR cells, Fluo-8 calcium fluorescence; normalized: DMSO 0%, oxytocin 100%; activation, % at 3 µM; hit rate 0.32% among 320,000; AID 2435;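 active = activation above the mean of all tested compounds plus 3 SD, cutoff set per screening run, cut at about 20% in these data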;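 also: peak over basal fluorescence ratio from a 100 s FLIPR kinetic read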
TAAR1 agonist = human TAAR1 agonism | Q96RJ0 | CHO RD-HGA16 TAAR1, Fluo-8 calcium fluorescence; vehicle wells 0%, saturating PEA agonist 100% | activation, % at 3 µM | hit rate 0.99% among 360,000;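 active = activation above the mean activation of all test compounds in the run plus 3 SD, cut at about 38% in these data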
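Benchmarks: low control DMSO, high control PEA (EC100); System: CHO RD-HGA16 cells carrying human TAAR1 plus Gα16; Detection: Fluo-8 fluorescence, 5 s baseline then 140 s kinetic read; Schedule: 17-24 h plating, Fluo-8 75 min 37 °C, 30 min RT; Read-out basis: % activation from peak over basal fluorescence ratio, DMSO-to-PEA scaled.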
Of the large screens only hits and unclear results are named; the others gave an inactive call. Sampled rows, rich in hits. Any-hit rate of the full collection: about 2.3%.

Cc1cccc(N2C(=O)NC(=O)/C(=C\c3cc(C)n(-c4sc5c(c4C#N)CCCC5)c3C)C2=O)c1C	none
COc1ccc(-n2nnnc2C(c2ccccc2)N2CCC(n3c(=O)[nH]c4ccccc43)CC2)cc1 (configuration not stated)	TAAR1 antagonist 67 (no result: OXTR potentiator, V1R ag counter, OXTR agonist)
O=C(c1cc(Cl)cc(Cl)c1)N1Cc2ccccc2-n2nncc2C1	none (no result: OXTR potentiator, V1R ag counter, OXTR agonist)
O=C1NC(=O)C(=C/C=C/c2coc3ccc(Br)cc3c2=O)C(=O)N1	OXTR agonist 40 (no result: TAAR1 antagonist, TAAR1 agonist)
O=C(Nc1cccc2ccccc12)N1Cc2ccccc2-n2nncc2C1	none (no result: OXTR potentiator, V1R ag counter, OXTR agonist)
Cn1cc(C=C2C(=O)NC(=O)NC2=O)c2ccccc21	none
CC(C(=O)Nc1ccc(Br)cc1C(=O)c1ccccc1)N1CCCCC1 (configuration not stated)	OXTR potentiator 12
O=[N+]([O-])c1ccc(N2CCCCCC2)c2nonc12	TAAR1 antagonist 66, V1R ag counter 534, OXTR agonist 413, TAAR1 agonist 162
CSCCC(c1nnnn1-c1ccc2c(c1)OCCO2)N1CCC(n2c(=O)[nH]c3ccccc32)CC1 (configuration not stated)	TAAR1 antagonist 62 (no result: OXTR potentiator, V1R ag counter, OXTR agonist)
O=C1NC(=O)C(=Cc2csc3ccccc23)C(=O)N1	OXTR agonist 24
CCC(c1nnnn1-c1ccc2c(c1)OCCO2)N1CCC(n2c(=O)[nH]c3ccccc32)CC1 (configuration not stated)	TAAR1 antagonist 66 (no result: OXTR potentiator, V1R ag counter, OXTR agonist)
CC12C=CC(=O)CC1CCC1C2CCC2(C)C(O)C(O)CC12 (configuration not stated)	TAAR1 antagonist 58 (no result: OXTR potentiator, V1R ag counter, OXTR agonist)
Cn1c(O)c(/C=C/C=Nc2ccccc2)c(=O)n(C)c1=S	V1R ag counter 47, OXTR agonist 93, TAAR1 agonist 41
COc1ccc(C(c2nnnn2-c2c(C)cccc2C)N2CCC(n3c(=O)[nH]c4ccccc43)CC2)cc1 (configuration not stated)	none (no result: OXTR potentiator, V1R ag counter, OXTR agonist)
CN1CCc2cccc(Cl)c2CC1	TAAR1 antagonist 86, TAAR1 agonist 102
COc1cc(OC)c(OC)cc1CNCCc1ccc(F)cc1	none (no result: OXTR potentiator, V1R ag counter, OXTR agonist)
O=c1[nH]c2ccccc2n1C1CCN(C(c2nnnn2-c2ccc3c(c2)OCCO3)C2CC2)CC1 (configuration not stated)	TAAR1 antagonist 62 (no result: OXTR potentiator, V1R ag counter, OXTR agonist)
Cn1c(O)c(C=Nc2ccc(Br)cc2)c(=O)n(C)c1=O	none
COc1cccc(C(=O)NCCN2CCC3(CC2)C(=O)NCN3c2ccccc2)c1	none (no result: OXTR potentiator, V1R ag counter, OXTR agonist)
CC(C)N1CC=C(c2c[nH]c3ccccc23)CC1	TAAR1 agonist 38
O=c1[nH]cnc2nc(-c3ccc(N(CCCl)CCCl)cc3)[nH]c12	none (no result: OXTR potentiator, V1R ag counter, OXTR agonist)
O=c1[nH]c2ccccc2n1C1CCN(C(CCc2ccccc2)c2nnnn2C2CCCC2)CC1 (configuration not stated)	TAAR1 antagonist 56 (no result: OXTR potentiator, V1R ag counter, OXTR agonist)
COc1ccccc1CNCCc1ccc(F)cc1	TAAR1 agonist 41
CC(C)c1ccc(C2NCc3ccccc3-n3cccc32)cc1 (configuration not stated)	TAAR1 antagonist 63 (no result: OXTR potentiator, V1R ag counter, OXTR agonist)
C[C@]12CCC3C(CC[C@H]4C[C@H](O)CC[C@]34C)C1C[C@@H](O)[C@@H]2O (some centres not stated)	none
COC(=O)C1=C(c2ccc(F)cc2OCc2ccccc2)C[C@@H]2CC[C@H]1N2C(=O)NCc1ccc(C(F)(F)F)cc1	TAAR1 antagonist 53
C1=C(c2c[nH]c3ccccc23)CCNC1	none
O=C1NC(=O)C(CCc2ccncc2)(Cc2ccc3c(c2)OCO3)C(=O)N1CCc1ccccc1 (configuration not stated)	TAAR1 antagonist 49
C[C@]12CCC3C(CC[C@H]4C[C@H](O)CC[C@]34C)C1C[C@H](O)[C@@H]2O (some centres not stated)	TAAR1 antagonist 60
O=C1NCN(c2ccccc2)C12CCN(C(c1ccccc1)c1nnnn1-c1ccc3c(c1)OCCO3)CC2 (configuration not stated)	none (no result: OXTR potentiator, V1R ag counter, OXTR agonist)
CCN(CC)P(=O)(c1n(CC)cc[n+]1CC)N(CC)CC	none
O=C1NC(=O)C(=Cc2ccc(SC3CCCCC3)o2)C(=O)N1	TAAR1 antagonist 59
O=c1[nH]c2ccccc2n1C1CCN(C(c2cccc3ccccc23)c2nnnn2Cc2ccccc2)CC1 (configuration not stated)	TAAR1 antagonist 50 (no result: OXTR potentiator, V1R ag counter, OXTR agonist)
Cc1cccc(NP(=O)(Oc2ccccc2F)Oc2ccccc2F)c1C	TAAR1 antagonist 54
C[C@]12CCC3C(CC[C@H]4C[C@@H](O)CC[C@]34C)C1C[C@@H](O)[C@@H]2O (some centres not stated)	none (no result: OXTR potentiator, V1R ag counter, OXTR agonist)
COc1c(OP2(=S)OCC(C)(C)CO2)cnn(C2CCCCC2)c1=O	none (no result: OXTR potentiator, V1R ag counter, OXTR agonist)
CC1(C)CN=C(Nc2ccc(F)c(Cl)c2)S1	V1R ag counter 27
COc1cccc(C(c2nnnn2Cc2ccccc2)N2CCC(n3c(=O)[nH]c4ccccc43)CC2)c1OC (configuration not stated)	none (no result: OXTR potentiator, V1R ag counter, OXTR agonist)
O=C1NC(=S)NC(=O)C1=Cc1c(Cl)cccc1Cl	none (no result: OXTR potentiator, V1R ag counter, OXTR agonist)
O=c1[nH]c2ccccc2n1C1CCN(C(c2ccccc2)c2nnnn2-c2ccc3c(c2)OCCO3)CC1 (configuration not stated)	TAAR1 antagonist 62 (no result: OXTR potentiator, V1R ag counter, OXTR agonist)
COc1ccc(-n2nnnc2C(c2cccc(OC)c2OC)N2CCC(n3c(=O)[nH]c4ccccc43)CC2)cc1 (configuration not stated)	TAAR1 antagonist 56 (no result: OXTR potentiator, V1R ag counter, OXTR agonist)
O=c1[nH]c2ccccc2n1C1CCN(C(c2ccccc2OC(F)(F)F)c2nnnn2-c2ccc3c(c2)OCCO3)CC1 (configuration not stated)	TAAR1 antagonist 52 (no result: OXTR potentiator, V1R ag counter, OXTR agonist)
NS(=O)(=O)c1ccc(-c2ccc(C=C3C(=O)NC(=O)NC3=O)o2)cc1	none
O=C1NC(=O)C(=Cc2coc3ccccc3c2=O)C(=O)N1	none
Cc1cc(Br)cn2c(CC(=O)N3CCCCC3)c(-c3ccc(F)cc3)nc12	none (no result: OXTR potentiator, V1R ag counter, OXTR agonist)
CCN(CC)c1ccc(/C=C2/C(=O)NC(=O)N(CC3CCCO3)C2=O)cc1 (configuration not stated)	TAAR1 agonist 42
COc1cccc(C(c2nnnn2-c2ccc3c(c2)OCCO3)N2CCC(n3c(=O)[nH]c4ccccc43)CC2)c1OC (configuration not stated)	TAAR1 antagonist 79, TAAR1 agonist 51 (no result: OXTR potentiator, V1R ag counter, OXTR agonist)
CC[C@@H]1C[C@H]2CC[C@H](O2)[C@H](C)C(=O)O[C@@H](C)C[C@@H]2CC[C@@H](O2)[C@@H](C)C(=O)O[C@H](C)C[C@H]2CC[C@H](O2)[C@H](C)C(=O)O[C@@H](C)C[C@@H]2CC[C@@H](O2)[C@@H](C)C(=O)O1	none (no result: OXTR potentiator, V1R ag counter, OXTR agonist)
N#CC1c2ccccc2-n2nncc2CN1C(=O)CCc1ccccc1 (configuration not stated)	none (no result: OXTR potentiator, V1R ag counter, OXTR agonist)

From PubChem
